Hits are enriched below; roughly 1.9% of the tested compounds scored in any of these assays.
DNA FID counter-1 – fluorescent intercalator displacement, NS3 helicase counter-screen; inhibition, % at 7.9 µM; DNA fluorescent intercalator displacement, fluorescence; hit rate 0.17% among 290,000; AID 1845;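 note: higher means more ethidium bromide displaced from hairpin DNA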
HCV NS3 hel inh – inhibitors of Hepatitis C virus NS3 helicase; NS3 helicase DNA unwinding, Cy5 molecular beacon fluorescence; inhibition, % at 10.9 µM; hit rate 0.56% among 290,000; AID 1800;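 active = inhibition above the mean of all tested compounds plus 3 SD, set per campaign, cut at about 35% in these data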
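Assay system – hepatitis C virus NS3 helicase domain fragment enzyme · Buffer or medium – MOPS pH 6.5, MgCl2, DTT, Tween20, BSA · Reagent – Cy5/quencher beacon DNA duplex and ATP to start · Compound – single 10.9 µM dose · Timing – 1 h at 25 °C · Technique – Cy5 beacon fluorescence read at start and 1 h · Measure – % inhibition of unwinding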
PP5 inh – PP5 (human) phosphatase inhibition | P53041 | purified PP5c, OMFP substrate fluorescence | inhibition, % at 6.7 µM | hit rate 0.18% among 320,000;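 active = inhibition above the campaign's mean inhibition across all tested compounds plus 3 SD, cut at about 9.5% in these data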
HIF act – HIF pathway transcriptional activation | hit rate 0.32% among 300,000 | activation, % at 7.5 µM (by protocol) | U2OS HRE-luciferase reporter, luminescence; normalized: DMSO 0%, desferrioxamine 100%;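 active = mean activation of at least 10% of the iron chelator positive control signal, with at least half of replicates also reaching 10%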
PP1 inh – PP1-alpha (human) inhibition in PP5 counter-screen. P62136. purified PP1alpha, OMFP fluorescence. inhibition, % at 6.7 µM. hit rate 0.9% among 320,000. AID 2235;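 active = inhibition above the mean inhibition of all tested compounds plus 3 SD, computed separately for each screening campaign, cut at about 15% in these data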
Target sequence (P62136 whole entry, looked up): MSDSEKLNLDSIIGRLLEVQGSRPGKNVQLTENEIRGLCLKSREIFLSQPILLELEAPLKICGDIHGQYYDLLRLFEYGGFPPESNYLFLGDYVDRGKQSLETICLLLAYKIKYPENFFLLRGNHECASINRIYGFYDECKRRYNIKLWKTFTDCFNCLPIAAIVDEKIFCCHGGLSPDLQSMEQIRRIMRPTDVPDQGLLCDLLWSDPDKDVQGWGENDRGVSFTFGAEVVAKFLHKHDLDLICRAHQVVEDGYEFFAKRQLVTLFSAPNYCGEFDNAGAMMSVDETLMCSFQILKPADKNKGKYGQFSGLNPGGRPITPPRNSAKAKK
NS3 helicase cf – confirmation of Hepatitis C virus NS3 helicase inhibitors; shares compounds with HCV NS3 hel inh; NS3 helicase DNA unwinding, Cy5 molecular beacon fluorescence; inhibition, % at 10.9 µM; hit rate 31% among 1,600; AID 1943;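 active = inhibition above the mean of all tested compounds plus 3 SD, cutoff set per campaign, cut at about 36% in these data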
DNA FID counter-2 – displaces DNA intercalator in HCV helicase counter-screen | DNA fluorescent intercalator displacement, fluorescence | inhibition, % at 7.9 µM | shares compounds with HCV NS3 hel inh | hit rate 4% among 1,600 | AID 1945;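 note: higher means more displacement of ethidium bromide from the DNA hairpin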
DNA FID DR – counter-screen for HCV NS3 helicase inhibitors: DNA intercalator displacement dose response; shares compounds with HCV NS3 hel inh; fluorescent intercalator displacement from DNA, fluorescence; IC50, µM; 120 tested, under 10 active; AID 2172; call rule not given here
PP5 conf – confirmation of human PP5 phosphatase inhibitors | shares compounds with PP5 inh | Purified PP5, fluorogenic phosphatase substrate, fluorescence | inhibition, % at 6.7 µM | hit rate 22% among 460; in the data active = inhibition above about 9.5%
PP1 inh counter – counter-screen for PP5 inhibitors: human PP1 phosphatase inhibition; shares compounds with PP5 inh; PP1 enzyme, fluorescent phosphatase substrate; inhibition, % at 6.7 µM; hit rate 4% among 460; in the data active = inhibition above about 16%
PP1 inh confirm – human PP1 phosphatase inhibition, confirmation | shares compounds with PP1 inh | purified PP1alpha, OMFP substrate fluorescence | inhibition, % at 6.7 µM | hit rate 52% among 1,900;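 active = mean PP1 inhibition above a set limit taken from the earlier primary screen, cut at about 15% in these data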
PP5 inh counter – counter-screen for PP1 inhibitors: human PP5 phosphatase inhibition; shares compounds with PP1 inh; purified PP5c, OMFP fluorescence; inhibition, % at 6.7 µM; hit rate 4% among 1,900;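 active = mean PP5 inhibition over triplicate wells above about 9.5% taken from the earlier PP1 screen, limit read from the data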
Each line names hits and unclear results; the compound was inactive in the other large screens (follow-up assays come after a bar, where shown). Cut-off read from the data, not from the text of the source, unless noted: active = inhibition above about 37%; inactive = the rest.

CNC(=O)C1CC(=O)N(CCc2ccc(C)cc2)C1 (stereo not given)	none
C=CCn1c(SCC(=O)Nc2ccc(C(=O)O)cc2)nc2sc(C)c(C)c2c1=O	none (no result: DNA FID counter-1, HCV NS3 hel inh, HIF act)
COc1ccc(OCC(O)CNC2CCCC2)cc1 (stereo not given)	none (no result: PP5 inh, PP1 inh)
CCN(CC)S(=O)(=O)c1cccc(C(=O)N/N=C/c2ccc(O)c(O)c2O)c1	HCV NS3 hel inh 45, PP1 inh 20 (no result: HIF act) | NS3 helicase cf 76 | DNA FID counter-2 inactive | DNA FID DR inactive | PP1 inh confirm 33 | PP5 inh counter inactive
O=C(N/N=C\c1cccc([N+](=O)[O-])c1O)C1COc2ccccc2O1 (stereo not given)	none
O=C(Cc1cc(=O)[nH][nH]1)N/N=C/C=C/c1ccccc1	HCV NS3 hel inh 40, PP1 inh 19 | NS3 helicase cf inactive | DNA FID counter-2 inactive | PP1 inh confirm inactive | PP5 inh counter inactive
CCN(CC)C(=O)c1ccccc1NC(=O)c1cccc(S(=O)(=O)N(CC)CC)c1	none
Cn1ccnc1Sc1ccc(/C=N/NC(=O)c2ccccc2O)cc1[N+](=O)[O-]	HCV NS3 hel inh 47 | NS3 helicase cf inactive | DNA FID counter-2 inactive
CCc1cc(C(=O)N(CC(C)C)c2c(N)n(Cc3ccccc3)c(=O)[nH]c2=O)sc1C	none (no result: DNA FID counter-1, HCV NS3 hel inh)
COc1cc([N+](=O)[O-])cc(/C=N/NC(=O)C(C)Nc2cccc3ccccc23)c1O (stereo not given)	HCV NS3 hel inh 37, PP1 inh 23 | NS3 helicase cf 39 | DNA FID counter-2 inactive | PP1 inh confirm 33 | PP5 inh counter inactive
Oc1c(Cl)cc(Cl)cc1CNn1cnnc1	none
Cc1ccccc1C(=O)NC(C(N)=O)P(=O)(OC(C)C)OC(C)C (stereo not given)	none
CC(=O)Nc1ccc(S(=O)(=O)NC2CC2)cc1	none
COc1ccc(C2C(C(=O)c3ccco3)=C(O)C(=O)N2c2nnc(C)s2)cc1 (stereo not given)	none
COc1ccc(C(=O)/C=C/c2cn(CN3CCN(C)CC3)c3ccccc23)cc1	none (no result: HIF act)
N#CC(c1nc2ccccc2nc1OCCO)S(=O)(=O)c1ccccc1 (stereo not given)	none
O=C(c1ccco1)N1CCN(C(=O)c2[nH]ncc2[N+](=O)[O-])CC1	HCV NS3 hel inh 37 | NS3 helicase cf inactive | DNA FID counter-2 inactive
CCOc1cc(C(=O)Nc2ccc(N3CCN(S(C)(=O)=O)CC3)cc2)cc(OCC)c1OCC	HCV NS3 hel inh 39 | NS3 helicase cf inactive | DNA FID counter-2 inactive
CCc1nn(C(C)C(=O)N2CCN(c3ccc(OC)cc3)CC2)c(=O)c2cc3occc3n12 (stereo not given)	none
COc1cccc(=O)c2c(C)n(CC(=O)c3ccccc3)c(C)c12	HCV NS3 hel inh 58, PP1 inh 23 | NS3 helicase cf inactive | DNA FID counter-2 inactive | PP1 inh confirm inactive | PP5 inh counter inactive
Cc1nc(-c2ccc(F)cc2)c(CC(=O)N2CCN(S(=O)(=O)c3cccc(F)c3)CC2)s1	none (no result: DNA FID counter-1, HCV NS3 hel inh)
CCCCn1c(NC(=O)c2ccccc2Cl)c(C#N)c2nc3ccccc3nc21	HCV NS3 hel inh 47, PP5 inh 12 | NS3 helicase cf 69 | DNA FID counter-2 inactive | PP5 conf 40 | PP1 inh counter 27
N#Cc1cccc(NC(=O)CCNS(=O)(=O)c2ccc3[nH]c(=O)oc3c2)c1	none
O=C(NCCCn1cccn1)c1cc(COc2ccc(F)cc2Cl)on1	none
O=C(CNC(=O)c1ccccc1)N/N=C/C=C/c1ccccc1	none
O=C(N/N=C/c1cc(Br)cc([N+](=O)[O-])c1O)c1ccc(NC(=O)c2ccc(F)cc2)cc1	HCV NS3 hel inh 37, PP1 inh 22 | NS3 helicase cf inactive | DNA FID counter-2 inactive | PP1 inh confirm 35 | PP5 inh counter inactive
COc1cc(C(c2c(C(=O)O)[nH]c3ccccc23)c2c(C(=O)O)[nH]c3ccccc23)ccc1OCc1ccccc1	HCV NS3 hel inh 37, PP1 inh 19 | NS3 helicase cf inactive | DNA FID counter-2 inactive | PP1 inh confirm 15 | PP5 inh counter inactive
Cc1ccc(C(c2cc(Cl)c3cccnc3c2O)N2CCN(C)CC2)cc1 (stereo not given)	HCV NS3 hel inh 42, PP1 inh 27 | NS3 helicase cf 70 | DNA FID counter-2 67 | PP1 inh confirm inactive | PP5 inh counter inactive
O=C(c1ccccc1)N1CCN(C(=O)c2nn3c(C(F)(F)F)cc(-c4ccco4)nc3c2Br)CC1	HCV NS3 hel inh 47, PP1 inh 19 | NS3 helicase cf inactive | DNA FID counter-2 inactive | PP1 inh confirm inactive | PP5 inh counter inactive
Cc1cc(C)c(OCC(=O)Nc2nc(-c3ccccn3)cs2)c(C)c1	none
Cc1ccc(-c2cc(-c3ccco3)c3c(N)c(C(=O)NN)oc3n2)cc1	HCV NS3 hel inh 42, PP1 inh 18 | NS3 helicase cf inactive | DNA FID counter-2 inactive | PP1 inh confirm inactive | PP5 inh counter inactive
O=C1C(=O)N(Cc2ccco2)C(c2cccc(Cl)c2)/C1=C(\O)c1ccc2c(c1)OCCO2 (stereo not given)	HCV NS3 hel inh 47, PP1 inh 19 | NS3 helicase cf 83 | DNA FID counter-2 inactive | DNA FID DR inactive | PP1 inh confirm inactive | PP5 inh counter inactive
O=C(O)c1ccc(S(=O)(=O)N(CCc2ccccc2)Cc2ccc(Cl)cc2)cc1	HCV NS3 hel inh 45, PP1 inh 22 | NS3 helicase cf inactive | DNA FID counter-2 inactive | PP1 inh confirm inactive | PP5 inh counter inactive
COc1ccc(C(=O)CC(=O)C(=O)Nc2ccc(Cl)cc2)cc1	HCV NS3 hel inh 43 | NS3 helicase cf inactive | DNA FID counter-2 inactive
Cc1cc(C)c2nc(N3CCN(C(=O)c4ccco4)CC3)sc2c1	HIF act inconclusive (no result: DNA FID counter-1, HCV NS3 hel inh)
O=C(O)c1ccc(N/N=C/c2ccc(-c3cc(Cl)ccc3Cl)o2)cc1	HCV NS3 hel inh 40, PP1 inh 18 | NS3 helicase cf 62 | DNA FID counter-2 inactive | PP1 inh confirm 19 | PP5 inh counter inactive

Compound activity from PubChem BioAssay.
